Measurements: ChEMBL document CHEMBL3870350, “Synthesis and application of β-carbolines as novel multi-functional anti-Alzheimer's disease agents” (Bioorg Med Chem Lett, 2017)

Assays:
[1] = Antioxidant activity assessed as inhibition of peroxyl radical-induced oxidation at 10 uM by ORAC assay; format: functional; set-up: scale not given: the % may be the effect or the level left
[2] = Antioxidant activity assessed as DPPH radical scavenging activity at 10 uM; format: functional
[3] = Antioxidant activity assessed as ABTS free radical scavenging activity at 10 uM; format: functional
Cholinesterase [4] = target: T1, Cholinesterase (Homo sapiens, UniProt P06276); assay: Inhibition of BuChE (unknown origin) by spectrophotometric analysis based Ellman's assay
T1 sequence (P06276 whole entry): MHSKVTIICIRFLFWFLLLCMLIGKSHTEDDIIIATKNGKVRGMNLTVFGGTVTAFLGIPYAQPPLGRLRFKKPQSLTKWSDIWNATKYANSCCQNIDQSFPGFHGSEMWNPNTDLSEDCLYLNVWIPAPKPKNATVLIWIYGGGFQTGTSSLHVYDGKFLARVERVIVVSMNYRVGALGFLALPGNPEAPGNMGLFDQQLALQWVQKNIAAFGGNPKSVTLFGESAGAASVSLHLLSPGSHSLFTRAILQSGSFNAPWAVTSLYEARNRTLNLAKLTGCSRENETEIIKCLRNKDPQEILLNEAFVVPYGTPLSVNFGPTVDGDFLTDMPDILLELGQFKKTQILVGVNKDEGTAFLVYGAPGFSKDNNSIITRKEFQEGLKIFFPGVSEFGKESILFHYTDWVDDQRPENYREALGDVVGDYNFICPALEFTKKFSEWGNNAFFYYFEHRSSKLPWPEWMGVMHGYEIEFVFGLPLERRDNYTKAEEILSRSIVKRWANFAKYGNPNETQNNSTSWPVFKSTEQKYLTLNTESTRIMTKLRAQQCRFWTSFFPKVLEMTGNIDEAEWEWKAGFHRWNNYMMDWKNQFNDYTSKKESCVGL

Cholinesterase [5] = target: T1, Cholinesterase; assay: Inhibition of BuChE (unknown origin) at 10 uM by spectrophotometric analysis based Ellman's assay
Summary of the method: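 Ellman colorimetric assay of BuChE activity, with each compound tested at a single 10 μM concentration. […] Activity is reported as percent inhibition.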

[6] = target: Amyloid-beta precursor protein (Homo sapiens) (UniProt P05067); assay: Inhibition of human amyloid-beta (1 to 42 residues) fibril at 1:1 protein to compound ratio after 2 hrs by ELISA; conditions: concentration not given here
Sequence of Amyloid-beta precursor protein (Homo sapiens) (P05067 whole entry, the tested form may be a part): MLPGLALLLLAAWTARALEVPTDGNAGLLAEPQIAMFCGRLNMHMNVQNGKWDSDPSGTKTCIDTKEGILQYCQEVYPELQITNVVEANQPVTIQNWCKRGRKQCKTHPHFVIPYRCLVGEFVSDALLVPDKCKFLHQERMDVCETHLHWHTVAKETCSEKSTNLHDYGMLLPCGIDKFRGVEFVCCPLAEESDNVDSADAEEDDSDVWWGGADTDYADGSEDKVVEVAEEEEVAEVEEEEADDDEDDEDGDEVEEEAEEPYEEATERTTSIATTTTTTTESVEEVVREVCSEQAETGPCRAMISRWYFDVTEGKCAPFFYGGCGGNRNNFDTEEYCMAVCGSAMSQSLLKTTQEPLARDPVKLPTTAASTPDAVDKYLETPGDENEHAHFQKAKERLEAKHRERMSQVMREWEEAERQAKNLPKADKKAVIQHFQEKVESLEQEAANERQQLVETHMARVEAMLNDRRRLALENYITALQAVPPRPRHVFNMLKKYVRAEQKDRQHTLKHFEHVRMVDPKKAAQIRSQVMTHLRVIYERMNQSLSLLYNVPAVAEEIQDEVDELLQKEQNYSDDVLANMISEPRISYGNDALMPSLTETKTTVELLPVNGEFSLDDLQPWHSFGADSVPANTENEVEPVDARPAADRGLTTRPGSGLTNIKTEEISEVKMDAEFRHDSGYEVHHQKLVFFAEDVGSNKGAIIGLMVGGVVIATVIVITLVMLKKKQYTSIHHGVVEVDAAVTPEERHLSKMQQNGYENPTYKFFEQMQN

[7] = target: Amyloid-beta precursor protein (Homo sapiens) (UniProt P05067); assay: Inhibition of human amyloid-beta (1 to 42 residues) oligomer at 1:1 protein to compound ratio after 2 hrs by ELISA; conditions: concentration not given here

Row | SMILES | Activity [1] [%] | Activity [2] [%] | Activity [3] [%] | IC50 (Cholinesterase [4]) [µM] | inhibition (Cholinesterase [5]) [%] | inhibition [6] [%] | inhibition [7] [%]
1 | Cc1c(C)c2c(c(C)c1O)CCC(C)(C(=O)O)O2 (stereo not given) | 90 | 23 | 26 |  |  |  | 
2 | Cc1ccc2[nH]c3c(-c4ccccc4)nccc3c2c1 | 10 | 2 | 10 | 3.06 | 54 | -7 | 6
3 | O=C1O[C@H]([C@@H](O)CO)C(O)=C1O | 15 | 15 | 28 |  |  |  | 
4 | c1ccc(-c2nccc3c2[nH]c2ccccc23)cc1 | 10 | -7 | 12 | > 10 | 46 | -4 | 79
5 | COc1ccc2[nH]c3c(-c4ccc(F)cc4)nccc3c2c1 | 41 | -13 | 15 | > 10 | 34 | 12 | 
6 | COc1ccc2[nH]c3c(C(=O)c4ccc(F)cc4)nccc3c2c1 | 5 | -4 | 5 | > 10 | 1 | 6 | 82
7 | COc1ccc2[nH]c3c(-c4ccc(C)cc4)nccc3c2c1 | 28 | -12 | 13 | > 10 | 32 | 10 | 63
8 | c1ccc2c(-c3nccc4c3[nH]c3ccccc34)cccc2c1 | 0 | -6 | 14 | 0.22 | 95 | 39 | 58
9 | O=C(c1ccccc1)c1nccc2c1[nH]c1ccccc12 | 6 | -3 | 6 | > 10 | 11 | 20 | 
10 | COc1ccc2[nH]c3c(C(=O)c4ccc(C(F)(F)F)cc4)nccc3c2c1 | 5 | 2 | 3 | 1.42 | 46 | -5 | 84
11 | COc1ccc2[nH]c3c(-c4ccccc4)nccc3c2c1 | 35 | -6 | 16 | 4.48 | 64 | 19 | 58
12 | O=C(c1ccc(C(F)(F)F)cc1)c1nccc2c1[nH]c1ccccc12 | -10 | -1 | 7 | 1.29 | 69 | 11 | 
13 | Cc1ccc2[nH]c3c(-c4ccc(C(F)(F)F)cc4)nccc3c2c1 |  |  |  |  |  | 34 | 82
14 | Cc1ccccc1-c1nccc2c1[nH]c1ccccc12 | 58 | 0 | 15 | > 10 | 7 | 17 | 45
15 | Fc1ccc(-c2nccc3c2[nH]c2ccccc23)cc1 | 54 | -3 | 22 | 4.27 | 79 | 37 | 22
16 | c1ccc2c(c1)[nH]c1c(C3CCCCC3)nccc12 |  |  |  |  |  |  | 30
